Laboratory results from ChEMBL document CHEMBL4007399, “Discovery and Synthesis of a Phosphoramidate Prodrug of a Pyrrolo[2,1-f][triazin-4-amino] Adenine C-Nucleoside (GS-5734) for the Treatment of Ebola and Emerging Viruses” (J Med Chem, 2017).

Experiments:
[1] = Lipophilicity, log D of the compound after 30 mins by HPLC/UV method; type: physicochemical; settings: 0.5 h
[2] = test system: Human orthopneumovirus; assay: Antiviral activity against Respiratory syncytial virus A2 infected in human Hep2 cells assessed as reduction of virus-induced cytopathic effect after 4 days by Cell-Titer Glo assay; type: functional, cell-based
[3] = test system: Brain; assay: Drug uptake in cynomolgus monkey brain at 10 mg/kg, iv at 168 hrs post dose; type: ADME, organism-based, Macaca fascicularis; settings: in vivo
[4] = test system: MT4; assay: Cytotoxicity against human MT4 cells assessed as reduction in cell viability after 4 to 5 days by Cell-Titer Glo assay; type: cell-based; settings: mt4
[5] = test system: Hepatitis C virus; assay: Antiviral activity against Hepatitis C virus genotype 1b infected in human HuH7 cells preincubated with cells for 3 days followed by viral infection by luciferase assay; type: functional, cell-based, Hepacivirus hominis
[6] = test system: Plasma; assay: Half life in human plasma at 2 uM by LC/MS/MS analysis; type: ADME, cell-free; settings: 2 µM
[7] = Drug uptake in cynomolgus monkey epididymis at 10 mg/kg, iv at 4 hrs post dose; type: ADME, organism-based, Macaca fascicularis; settings: in vivo
[8] = test system: Plasma; assay: Drug uptake in cynomolgus monkey plasma at 10 mg/kg, iv at 4 hrs post dose; type: ADME, organism-based, Macaca fascicularis; settings: in vivo
[9] = test system: PBMC; assay: Time at which plasma concentration greater than in vitro EBOV antiviral IC50 in rhesus monkey PBMC assessed as ((2R,3S,4R,5R)-5-(4-aminopyrrolo[1,2-f][1,2,4]triazin-7-yl)-5-cyano-3,4-dihydroxytetrahydrofuran-2-yl)methyl tetrahydrogen triphosphate levels at 10 mg/kg, iv administered as single bolus; type: ADME, organism-based, Macaca mulatta; settings: in vivo
Procedure, shortened: (§1)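 Rhesus monkeys received a single 10 mg/kg iv slow bolus. The active triphosphate metabolite was measured inside PBMCs over time to build a concentration–time profile. Values are mean ± SD, n = 3 per time point.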

[10] = test system: Ebolavirus; assay: Antiviral activity against GFP-fused Ebolavirus infected in TERT-immortalized HMVEC assessed as reduction in viral replication preincubated with cells followed by viral infection measured after 3 to 4 days by fluorescence assay; type: functional
[11] = test system: PBMC; assay: Drug metabolism in rhesus monkey PBMC assessed as ((2R,3S,4R,5R)-5-(4-aminopyrrolo[1,2-f][1,2,4]triazin-7-yl)-5-cyano-3,4-dihydroxytetrahydrofuran-2-yl)methyl tetrahydrogen triphosphate levels at 10 mg/kg, iv administered as single bolus dose up to 2 hrs; type: ADME, organism-based, Macaca mulatta; settings: in vivo; procedure, shortened: as §1
[12] = Drug uptake in cynomolgus monkey testes at 10 mg/kg, iv at 4 hrs post dose; type: ADME, organism-based, Macaca fascicularis, Testis; settings: in vivo
[13] = Drug metabolism in cynomolgus monkey testes at 10 mg/kg, iv after 168 hrs post dose; type: ADME, organism-based, Macaca fascicularis, Testis; settings: in vivo
[14] = test system: Brain; assay: Drug uptake in cynomolgus monkey brain at 10 mg/kg, iv at 4 hrs post dose; type: ADME, organism-based, Macaca fascicularis; settings: in vivo
[15] = test system: Ebolavirus; assay: Antiviral activity against Ebolavirus Kikwit infected in human HeLa cells assessed as reduction in viral glycoprotein levels preincubated with cells for 2 hrs followed by viral infection measured after 48 hrs by immunostaining based assay; type: functional, cell-based; settings: hela
[16] = test system: Homo sapiens; assay: Toxicity in phase-1 acute meningoencephalytis patient at 150 mg, iv qd administered daily for 2 days followed by 225 mg for 14 days; type: organism-based; settings: in vivo
[17] = test system: Homo sapiens; assay: Toxicity in iv dosed phase-1 acute meningoencephalytis patient administered as single dose; type: organism-based; settings: in vivo
[18] = test system: Plasma; assay: Prodrug conversion in rhesus monkey plasma assessed as (2R,3R,4S,5R)-2-(4-aminopyrrolo[1,2-f][1,2,4]triazin-7-yl)-3,4-dihydroxy-5-(hydroxymethyl)tetrahydrofuran-2-carbonitrile formation at 10 mg/kg, iv administered as single bolus dose; type: ADME, organism-based, Macaca mulatta; settings: in vivo
Procedure, shortened: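 Rhesus monkeys received a single 10 mg/kg iv slow bolus. Plasma was sampled over time, and the prodrug and the parent nucleoside formed from it were both quantified to give a concentration–time profile. Values are mean ± SD, n = 3 per time point.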

[19] = test system: HEp-2; assay: Cytotoxicity against human Hep2 cells assessed as reduction in cell viability after 4 to 5 days by Cell-Titer Glo assay; type: cell-based; settings: hep-2
[20] = test system: Ebolavirus; assay: Antiviral activity against Ebolavirus Kikwit infected in human macrophages preincubated with cells for 2 hrs followed by viral infection measured after 48 hrs; type: functional
[21] = test system: Ebolavirus; assay: Antiviral activity against Ebolavirus infected in rhesus monkey assessed as survival rate at 10 mg/kg, iv administered daily starting from day 3 post infection for 12 days relative to control; type: functional; settings: Orthoebolavirus, in Macaca mulatta
[22] = test system: Ebolavirus; assay: Antiviral activity against Ebolavirus infected in rhesus monkey assessed as viral RNA copies at 10 mg/kg, iv administered daily administered daily starting from day 3 post infection measured on day 5 and 7 (reference value: 10^9 copies/ml); type: functional
[23] = test system: Ebolavirus; assay: Antiviral activity against Ebolavirus infected in rhesus monkey assessed as survival rate at 3 mg/kg, iv qd administered continuously starting from day 3 post infection for 12 days measured on day 28 (reference value: 33%); type: functional; settings: Orthoebolavirus, in Macaca mulatta
[24] = molecular target: T1, DNA polymerase alpha catalytic subunit (Homo sapiens, UniProt P09884); assay: Inhibition of recombinant human DNA polymerase alpha preincubated with enzyme followed by addition of dATP/dGTP/TTP as substrate in presence of […] by phosphorimaging assay
T1 sequence (P09884 whole entry): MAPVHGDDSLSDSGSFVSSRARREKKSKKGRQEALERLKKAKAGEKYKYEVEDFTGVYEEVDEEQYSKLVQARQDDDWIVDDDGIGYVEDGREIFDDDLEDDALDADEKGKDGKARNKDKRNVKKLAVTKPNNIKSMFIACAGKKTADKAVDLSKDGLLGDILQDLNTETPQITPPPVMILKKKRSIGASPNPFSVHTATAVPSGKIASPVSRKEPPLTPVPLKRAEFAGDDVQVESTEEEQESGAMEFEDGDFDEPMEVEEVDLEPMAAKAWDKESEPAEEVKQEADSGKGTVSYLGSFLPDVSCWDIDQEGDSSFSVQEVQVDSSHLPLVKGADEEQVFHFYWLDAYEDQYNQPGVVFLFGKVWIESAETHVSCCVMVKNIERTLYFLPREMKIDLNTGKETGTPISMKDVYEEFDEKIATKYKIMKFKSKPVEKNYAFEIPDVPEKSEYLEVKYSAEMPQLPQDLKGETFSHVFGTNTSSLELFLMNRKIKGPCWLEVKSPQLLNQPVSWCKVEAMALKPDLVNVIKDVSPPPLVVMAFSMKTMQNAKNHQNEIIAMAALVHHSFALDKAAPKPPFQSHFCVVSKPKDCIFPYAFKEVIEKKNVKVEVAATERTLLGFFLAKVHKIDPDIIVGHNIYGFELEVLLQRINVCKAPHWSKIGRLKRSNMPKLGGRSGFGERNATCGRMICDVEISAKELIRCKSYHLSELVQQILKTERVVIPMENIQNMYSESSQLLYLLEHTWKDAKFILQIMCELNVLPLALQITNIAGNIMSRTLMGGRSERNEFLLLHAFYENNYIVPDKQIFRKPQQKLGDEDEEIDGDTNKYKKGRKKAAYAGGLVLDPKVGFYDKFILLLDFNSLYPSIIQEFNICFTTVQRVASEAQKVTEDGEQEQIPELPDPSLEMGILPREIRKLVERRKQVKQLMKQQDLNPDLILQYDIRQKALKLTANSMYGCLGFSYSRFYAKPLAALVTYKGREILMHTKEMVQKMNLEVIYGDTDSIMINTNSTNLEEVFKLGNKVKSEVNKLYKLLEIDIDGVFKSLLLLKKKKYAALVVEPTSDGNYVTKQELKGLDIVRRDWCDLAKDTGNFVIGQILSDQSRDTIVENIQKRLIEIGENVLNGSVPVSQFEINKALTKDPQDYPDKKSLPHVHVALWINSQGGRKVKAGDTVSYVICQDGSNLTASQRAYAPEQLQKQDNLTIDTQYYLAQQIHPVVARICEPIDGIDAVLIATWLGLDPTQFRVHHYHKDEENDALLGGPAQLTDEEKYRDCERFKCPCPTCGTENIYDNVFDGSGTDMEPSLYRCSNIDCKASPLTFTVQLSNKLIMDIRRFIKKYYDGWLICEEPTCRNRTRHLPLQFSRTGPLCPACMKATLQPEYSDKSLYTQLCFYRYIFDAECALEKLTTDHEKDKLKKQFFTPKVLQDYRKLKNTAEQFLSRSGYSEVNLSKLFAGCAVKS

[25] = Inhibition of RNA polymerase 2 in human HeLa cells preincubated for 5 mins with […] as substrate followed by addition of cell extract measured after 1 hr by SDS-PAGE method
[26] = Drug level in human HeLa cells treated with (2S)-2-ethylbutyl 2-((((2R,3S,4R,5R)-5-(4-aminopyrrolo[1,2-f][1,2,4]triazin-7-yl)-5-cyano-3,4-dihydroxytetrahydrofuran-2-yl)methoxy)(phenoxy)phosphorylamino)propanoate at 1 uM after 2 to 72 hrs; type: ADME, cell-based
[27] = test system: PBMC; assay: Drug level in rhesus monkey PBMC treated with (S)-2-Ethylbutyl 2-(((S)-(((2R,3S,4R,5R)-5-(4-Aminopyrrolo-[2,1-f][1,2,4]triazin-7-yl)-5-cyano-3,4-dihydroxytetrahydrofuran-2-yl)methoxy)(phenoxy)phosphoryl)amino)propanoate at 10 mg/kg, iv administered as single bolus dose up to 2 hrs; type: ADME, organism-based, Macaca mulatta; settings: in vivo
[28] = molecular target: T2, DNA-directed RNA polymerase, mitochondrial (Homo sapiens, UniProt O00411); assay: Inhibition of human mitochondrial RNA polymerase assessed as single nucleotide incorporation rate in presence of 5'-[32P]-R12/D18 as primer/template by PAGE based phosphorimaging assay; design: scale not given: the % may be the effect or the level left
[29] = molecular target: T2, DNA-directed RNA polymerase, mitochondrial; assay: Inhibition of human mitochondrial RNA polymerase after 30 mins in presence of [33P]GTP
[30] = Inhibition of Hepatitis C virus genotype 1b NS5B RNA-dependent-RNA polymerase preincubated for 5 mins followed by [alpha-33P]GTP addition measured after 90 mins by phosphorimaging assay; design: species or system Hepatitis C virus subtype 1b
[31] = Inhibition of Respiratory syncytial virus A2 RNA-dependent-RNA polymerase assessed as reduction in RNP transcriptional activity after 90 mins in presence of [gamma-32P]ATP by agarose gel based phosphorimaging assay; design: species or system Human respiratory syncytial virus A2
[32] = Inhibition of recombinant human DNA polymerase gamma assessed as single nucleotide incorporation rate after 5 to 90 mins in presence of [32P]-D19/D36 as primer/template by PAGE based phosphorimaging assay; design: scale not given: the % may be the effect or the level left
[33] = Inhibition of recombinant human DNA polymerase gamma preincubated with enzyme followed by addition of dATP/dGTP/TTP as substrate in presence of […] by phosphorimaging assay
[34] = molecular target: DNA polymerase beta (Homo sapiens, UniProt P06746); assay: Inhibition of recombinant human DNA polymerase beta preincubated with enzyme followed by addition of dATP/dGTP/TTP as substrate in presence of […] by phosphorimaging assay
[35] = Drug level in TERT-immortalized HMVEC treated with (2S)-2-ethylbutyl 2-((((2R,3S,4R,5R)-5-(4-aminopyrrolo[1,2-f][1,2,4]triazin-7-yl)-5-cyano-3,4-dihydroxytetrahydrofuran-2-yl)methoxy)(phenoxy)phosphorylamino)propanoate at 1 uM after 2 to 72 hrs; type: ADME, cell-based; settings: human
[36] = test system: Macrophage; assay: Drug level in human macrophages treated with (2S)-2-ethylbutyl 2-((((2R,3S,4R,5R)-5-(4-aminopyrrolo[1,2-f][1,2,4]triazin-7-yl)-5-cyano-3,4-dihydroxytetrahydrofuran-2-yl)methoxy)(phenoxy)phosphorylamino)propanoate at 1 uM after 2 to 72 hrs; type: ADME, cell-based

T2 sequence (O00411 whole entry): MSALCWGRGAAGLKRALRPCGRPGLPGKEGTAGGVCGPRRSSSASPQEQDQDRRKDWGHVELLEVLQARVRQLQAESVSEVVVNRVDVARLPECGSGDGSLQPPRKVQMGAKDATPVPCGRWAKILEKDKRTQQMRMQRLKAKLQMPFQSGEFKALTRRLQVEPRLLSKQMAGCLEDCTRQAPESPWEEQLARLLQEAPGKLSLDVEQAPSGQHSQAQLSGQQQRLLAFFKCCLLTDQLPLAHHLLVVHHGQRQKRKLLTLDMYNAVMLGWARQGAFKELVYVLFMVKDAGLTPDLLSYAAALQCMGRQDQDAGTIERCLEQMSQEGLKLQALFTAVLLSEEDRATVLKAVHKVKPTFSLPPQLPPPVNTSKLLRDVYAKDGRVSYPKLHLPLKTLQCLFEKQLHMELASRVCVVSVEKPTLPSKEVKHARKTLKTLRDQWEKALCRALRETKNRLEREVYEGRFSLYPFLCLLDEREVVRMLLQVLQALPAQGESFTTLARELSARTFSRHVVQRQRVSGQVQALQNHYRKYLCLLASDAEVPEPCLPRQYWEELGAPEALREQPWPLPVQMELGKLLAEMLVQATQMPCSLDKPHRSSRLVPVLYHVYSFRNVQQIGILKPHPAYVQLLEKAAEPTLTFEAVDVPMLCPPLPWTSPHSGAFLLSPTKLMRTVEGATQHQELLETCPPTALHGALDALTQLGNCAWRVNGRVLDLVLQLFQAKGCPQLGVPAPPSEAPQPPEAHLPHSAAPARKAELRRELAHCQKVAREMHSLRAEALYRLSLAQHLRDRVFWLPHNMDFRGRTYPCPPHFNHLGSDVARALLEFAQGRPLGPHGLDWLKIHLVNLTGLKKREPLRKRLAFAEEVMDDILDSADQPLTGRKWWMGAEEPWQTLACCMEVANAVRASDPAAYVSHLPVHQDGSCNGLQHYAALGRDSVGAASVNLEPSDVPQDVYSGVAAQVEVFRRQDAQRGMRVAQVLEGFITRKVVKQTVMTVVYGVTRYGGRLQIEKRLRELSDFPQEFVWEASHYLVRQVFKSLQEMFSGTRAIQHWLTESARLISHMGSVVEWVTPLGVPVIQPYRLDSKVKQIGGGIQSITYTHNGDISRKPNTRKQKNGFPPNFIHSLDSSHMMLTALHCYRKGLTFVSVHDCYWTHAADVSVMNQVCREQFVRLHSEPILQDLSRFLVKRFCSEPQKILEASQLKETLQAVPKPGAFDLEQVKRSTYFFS

Structure (SMILES): CCC(CC)COC(=O)[C@H](C)N[P@](=O)(OC[C@H]1O[C@@](C#N)(c2ccc3c(N)ncnn23)[C@H](O)[C@@H]1O)Oc1ccccc1
- logD [1]: 2.1
- EC50 [2]: 0.015 µM
- Drug uptake [3]: Active
- CC50 [4]: 1.7 µM
- EC50 [5]: 0.057 µM
- t1/2 [6]: 1.15 h
- Drug uptake [7]: Active
- Drug uptake [8]: Active
- Time [9]: 24 h
- EC50 [10]: 0.053 µM
- Drug metabolism [11]: Metabolite_Detected
- Drug uptake [12]: Active
- Drug uptake [13]: Metabolite_Detected
- Drug uptake [14]: Not Active
- EC50 [15]: 0.1 µM
- Activity [16]: Non-Toxic
- Activity [17]: Non-Toxic
- Drug metabolism [18]: Metabolite_Detected
- CC50 [19]: 6.1 µM
- EC50 [20]: 0.086 µM
- survival at 10 mg/kg [21]: 100%
- Activity [22]: <80000 mL⁻¹
- survival at 3 mg/kg [23]: 66%

Structure (SMILES): N#C[C@@]1(c2ccc3c(N)ncnn23)O[C@H](COP(=O)(O)OP(=O)(O)OP(=O)(O)O)[C@@H](O)[C@H]1O [RDV-TP]
- IC50 [24]: > 200 µM
- IC50 [25]: > 200 µM
- Drug metabolism [26]: Metabolite_Detected
- Drug metabolism [27]: Metabolite_Detected
- Activity [28]: 6%
- IC50 [29]: > 200 µM
- IC50 [30]: 5 µM
- IC50 [31]: 1.1 µM
- Activity [32]: 0%
- IC50 [33]: > 200 µM
- IC50 [34]: > 200 µM
- Drug metabolism [35]: Metabolite_Detected
- Drug metabolism [36]: Metabolite_Detected
